Each structure is given as a SMILES string.

In assay [1] the test system is TK-10. The assay can be described thus: Cytotoxicity against human TK10 cells in aerobic condition assessed as survival at 100 uM by sulforhodamine assay. It is filed as functional. As to conditions: read-out: Activity. In short, it runs like this: (§1)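 Cells kept in RPMI with L-glutamine, penicillin/streptomycin, non-essential amino acids (1% each) and 10% FBS, 37 °C, 5% CO2, 48 h; compound added from 1 mM stock in 10% DMSO to final 100 µM, 24 h exposure. TCA fixation 1 h at 4 °C, sulforhodamine B staining, Tris pH 10.0, A540. Survival = (T/C)×100 versus solvent control; duplicates, two repetitions averaged.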

Assay [2] has as its system MCF7. In words: Cytotoxicity against human MCF7 cells […] in aerobic condition assessed as survival at 100 uM by sulforhodamine assay. To be noted: read-out: Activity. It is filed as functional. In short, it runs like this:
as §1

Assay [3] relates to HT-29. In words: Cytotoxicity against human HT29 cells ATCC HTB38 in aerobic condition assessed as survival at 100 uM by sulforhodamine assay. As to conditions: read-out: Activity. It is filed as functional. In outline: as §1
Assay [4] is described as follows: Growth inhibition of HK2 cells by sulforhodamine assay. In kind it is cell-based. As to conditions: Homo sapiens, HK-2.
For assay [5], the system named is TK-10. The assay can be described thus: Growth inhibition of TK10 cells by sulforhodamine assay. As to conditions: Homo sapiens. In kind it is functional, cell-based. In short, it runs like this: (§2)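 Cells grown in supplemented RPMI with 10% FBS at 37 °C, 5% CO2, 48 h, then exposed to increasing compound concentrations (1 mM stocks in 10% DMSO) for 24 h. Sulforhodamine B read-out after TCA fixation at A540. IC50 is the concentration halving absorbance relative to solvent control. Duplicates, at least two repetitions, means reported.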

Assay [6] has as its system MCF7. In words: Growth inhibition of MCF7 cells by sulforhodamine assay. It is filed as functional, cell-based. To be noted: Homo sapiens. In short, it runs like this:
as §2

Assay [7] relates to HT-29. In words: Growth inhibition of HT29 cells by sulforhodamine assay. It is filed as functional, cell-based. As to conditions: Homo sapiens. In outline: as §2

Turning to `O=C(/C=C/c1ccccc1)c1ccccc1` [CHALCONE], the viability at 100 µM amounted to 2% in the assay with TK-10 [1], 19% in the assay with MCF7 [2] and 5% with HT-29 [3]. For the same molecule, the IC50 in assay [4] stood at 30.5 µM; in the assay on TK-10 [5] it was 42 µM; in the assay on MCF7 [6], 63 µM; with HT-29 [7] it was 70 µM.
Turning to `O=C(/C=C/c1ccccn1)c1ccccc1O`, the values for the viability at 100 µM with TK-10 [1], with MCF7 [2] and in the assay with HT-29 [3] were 1%, 4% and 15%, respectively. Besides, the half-maximal inhibitory concentration (IC50) in assay [4] came out at 7.9 µM; in the assay with TK-10 [5] it was 12.2 µM; in the assay on MCF7 [6], 6.7 µM; in the assay on HT-29 [7], 13.8 µM.
As for `O=C(/C=C/c1ccccc1)c1ccccc1O` [2'-HYDROXYCHALCONE], the viability at 100 µM in the assay with TK-10 [1] worked out at 0%; in the assay with MCF7 [2], 3%; in the assay on HT-29 [3], 14%. Also, the concentration for half-maximal inhibition (IC50) in assay [4] amounted to 24.4 µM; with TK-10 [5], 79 µM; with MCF7 [6] it was 78 µM; with HT-29 [7] it was 85 µM.
As for `COc1ccc(/C=C/C(=O)c2ccccc2)cc1` [4-METHOXY CHALCONE], the viability at 100 µM with TK-10 [1] is 2%; in the assay with MCF7 [2] it was 30%; in the assay with HT-29 [3], 2%. The IC50 in assay [4] came out at 23.2 µM; with TK-10 [5], 53 µM; in the assay with MCF7 [6] it was 90 µM; in the assay with HT-29 [7] it was 54 µM.

Source of the values: ChEMBL document CHEMBL1147926, “Synthetic chalcones, flavanones, and flavones as antitumoral agents: biological evaluation and structure-activity relationships” (Bioorg Med Chem, 2007).
